Most compounds without a hit are left out; they make up all but 1.7% or so of the library.
Scp-1 inhibitor = Scp-1 (human) phosphatase inhibition. Recombinant Scp1, phosphopeptide, malachite green phosphate absorbance. actives 0.88% (n = 340,000). inhibition, % at 20 µM. Q9GZU7. AID 493091;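 active = inhibition above about 50% at 20 µM, limit read from the data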;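 note: plate controls were DMSO wells with enzyme for no effect and wells lacking enzyme for full effect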
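assay system = SCP-1 phosphatase catalytic domain, residues 76-261 | buffer or medium = 50 mM Tris acetate pH 5.5, 0.005% Tween-20, 10 mM MgCl2 | incubation = enzyme reaction 45 min at room temperature, colour 5 min, stabilisation 30 min | signal = Phosphate-binding colour reagent, absorbance read at 630 nm | measure = % inhibition at 20 µM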
DNMT1 inh = blocks human DNA methyltransferase DNMT1. P26358. DNMT1 molecular beacon, Hinp1I cleavage, fluorescence. inhibition (reported as % activation of signal), % at 10 µM. actives 0.83% (n = 360,000). AID 588458; in the data active = inhibition above about 50%
LMPTP block = LMPTP (human) inhibition. recombinant LMPTP-A, OMFP fluorogenic substrate, fluorescence intensity. AID 651560. inhibition, % at 20 µM. actives 0.22% (n = 360,000);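 active = compounds that cut the enzyme signal by at least half of the control window in the single-dose screen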;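 note: plate controls were DMSO wells with enzyme plus substrate for no effect and substrate without enzyme for full effect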
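Buffer or medium: Bis-Tris pH 6.0, DTT, detergent; Assay system: LMPTP-A enzyme; Quantity: 0.625 nM enzyme; Detection: endpoint fluorescence intensity; Times: 50 min dark incubation at room temperature; Controls: substrate-only low control, DMSO enzyme-plus-substrate high control; Doses: single 20 µM dose; Read-out: percent inhibition versus substrate-only and uninhibited controls; Reagent: 400 µM OMFP.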
SUMO1-SIM PPI = modulators of human SUMO1-mediated protein-protein interactions; actives 0.33% (n = 360,000); inhibition, % at 20 µM; P63165; SUMO1 binding to a labelled peptide, TR-FRET, 1 h; AID 602429; in the data active = inhibition above about 37%
STEP block = STEP (human) phosphatase inhibition. recombinant STEP, OMFP fluorogenic substrate, fluorescence. AID 588621. inhibition, % at 20 µM. P54829. actives 0.25% (n = 360,000);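 active = inhibition at 20 µM, scaled per plate between control wells, above about 37%, limit read from the data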;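 note: 0% = DMSO with enzyme and substrate and 100% = substrate only without enzyme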
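Test system: STEP tyrosine phosphatase / Reagent: OMFP at 25 µM / Doses: 20 µM, 1% DMSO / Read-out: percent inhibition scaled to no-enzyme and uninhibited-enzyme controls, plate-pattern corrected / Detection: FITC-channel fluorescence of OMFP product / Medium: Bis-Tris buffer pH 6.0, 2.5 mM DTT, 0.005% Tween 20 / Schedule: 20 min at room temperature, dark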
Numbers without * were called inactive; / = not tested or not shown.

SMILES | Scp-1 inhibitor | DNMT1 inh | LMPTP block | SUMO1-SIM PPI | STEP block
O=C(CNc1ccc(Cl)c(C(F)(F)F)c1)N1CCN(S(=O)(=O)c2ccccc2)CC1 | 69* | -1 | 2 | 0 | 2
CCN1/C(=C/C(C)=C/c2sc3ccccc3[n+]2CC)Sc2ccccc21 | -1 | 13 | 74* | 21 | 37
CS(=O)(=O)c1ccc(C(=O)OC2CCOC2=O)cc1[N+](=O)[O-] (centres undefined) | 30 | 68* | -1 | -25 | 5
COc1ccccc1NCCC(=O)O | -2 | 1 | -1 | -4 | 5
C=CCc1cccc2cc(C(=O)Nc3ccc(S(=O)(=O)Nc4nnc(CC)s4)cc3)c(=O)oc12 | 101* | 8 | 1 | 5 | 91*
CC(C)S(=O)(=O)C1=NSC2=NC(=O)/C(=C\c3ccc(-c4ccccc4)o3)C(=N)N21 | 1 | -7 | 1 | 4 | -3
CC[N+](CC)(CC)CCOc1cccc(OCC[N+](CC)(CC)CC)c1OCC[N+](CC)(CC)CC | 96* | -2 | -6 | -13 | 0
CCCOc1nc2ccccc2cc1/C=C/C(=O)O | -3 | 15 | 1 | -6 | 1
CN(C)c1ncnc2c1ncn2[C@H]1CN(Cc2ccco2)C[C@@H](CO)O1 | / | -2 | -2 | 1 | 3
CC[C@]12c3[nH]c4cc(CCC(=O)N(C)C)ccc4c3CCN1C(=O)[C@@H](CC(=O)NCc1cccc(C(F)(F)F)c1)C[C@@H]2C(=O)N1CCN(C(=O)C2CC2)CC1 | 1 | 3 | -2 | 5 | 2
COc1ccc(COC[C@H](C)[C@H](O)[C@@H](C)[C@H]2OC(=O)[C@@H]2C)cc1 | -4 | -2 | -1 | 38* | -1
Cc1ccccc1OC(C)C(=O)N1CCN(c2ccccn2)CC1 (centres undefined) | -6 | 0 | 0 | 1 | 2
O=C1/C(=C/C=C/c2ccco2)SC(=S)N1NS(=O)(=O)c1ccccc1 | 82* | 87* | 62* | 112* | 43*
O=C(NCc1ccccc1F)c1cccc(S(=O)(=O)N2CCCCCC2)c1 | -8 | -5 | -2 | 0 | -2
Cc1ccc(C(=O)N/N=C/c2cc(Br)ccc2O)cn1 | -12 | -1 | 0 | -9 | 18
C[C@H](CO)N1C[C@H](C)[C@@H](CN(C)C(=O)NC2CCCCC2)Oc2ccc(NS(=O)(=O)c3cn(C)cn3)cc2C1=O | 25 | 7 | 0 | 1 | -2
Cc1cc(C)nc(SCC(=O)Nc2ccccc2[N+](=O)[O-])n1 | -2 | 1 | 0 | -15 | -4
COc1ccc(S(=O)(=O)NCCC(C)C)cc1OC | -3 | -2 | 0 | 1 | -5
CCN(CC)S(=O)(=O)c1cccc(NC(=O)C2CC(=O)N(c3ccc4c(c3)OCCO4)C2)c1 (centres undefined) | -6 | -2 | 0 | 1 | 0
C=CCNc1ncnc2c1ncn2[C@H]1CN(CCN2CCOCC2)C[C@@H](CO)O1 | / | 0 | 1 | -1 | 2
O=C(CCCN1C(=O)C(=Cc2ccc3c(c2)OCO3)SC1=S)Nc1ccc(C(=O)O)c(O)c1 | / | 2 | 52* | -1 | -1
O=c1[nH][nH]c2c1[C@H](c1ccccc1)O[C@H](C1CCCCC1)C2 | / | / | -1 | -3 | /
O=S(=O)(c1ccc(F)c(Cl)c1)N1CCN(C/C=C/c2ccccc2)CC1 | -2 | 1 | 2 | 41* | 3
CC(C)Nc1nc(NCCN2CCCC2)c2sc(-c3ccccc3)cc2n1 | / | -11 | 52* | -57 | 8
CCCCCC(=O)Nc1ccc(C(=O)COC(=O)c2ccccn2)cc1 | -3 | -3 | 0 | 1 | 2
SMILES | Scp-1 inhibitor | DNMT1 inh | LMPTP block | SUMO1-SIM PPI | STEP block
O=C(NC(=S)Nc1ccc(-c2ccc(CO)o2)cc1)c1cccs1 | -9 | 77* | 52* | 22 | 5
CN(c1cccc(NC(=O)c2ccc(C(C)(C)C)cc2)c1)S(C)(=O)=O | -3 | 7 | 1 | 44* | 2
Cc1ccc(NCCN(C)C)c2c(=O)c3cc(O)ccc3sc12 | 7 | 57* | 11 | -48 | 1
N#CCCN(C(=O)COC(=O)Cc1c[nH]c2ccccc12)c1ccccc1 | -5 | 2 | -7 | -12 | -2
COc1cccc(OC)c1-c1nn2c(-c3cc(-c4ccccc4)n[nH]3)nnc2s1 | 90* | 17 | 56* | -2 | 4
O=Nc1c(O)c2ccccc2c2ccccc12 | -8 | 58* | 4 | -37 | 3
CC(C)C(=O)Nc1ccc(Cl)cc1-c1nc2ccccc2[nH]c1=O | -8 | 1 | -2 | -9 | 1
COc1cccc(N2CCN(C(=O)c3ccc(CSc4nc5ccncc5[nH]4)cc3)CC2)c1 | -12 | -1 | 52* | -6 | -1
Cc1cc(C)cc(NC(=O)CN2C(=O)COc3ccc(S(=O)(=O)N4CCCC4)cc32)c1 | -5 | -1 | -1 | 5 | 0
O=C(c1ccc(Br)o1)N1CCN(c2ccc3nnc(-c4ccc(F)cc4)n3n2)CC1 | 6 | -7 | 0 | 49* | 2
C#CC(=O)CC1(CN(Cc2ccccc2)C(=O)OC(C)(C)C)CCCCC1 | -4 | 54* | 0 | 4 | -1
